Measured values: ChEMBL document CHEMBL1154320, “Cytotoxic neo-clerodane diterpenoid alkaloids from Scutellaria barbata” (J Nat Prod, 2009)

What was measured:
Assay type in all cases: functional, cell-based
[1] = tested on: KB; assay: Cytotoxicity against human KB cells after 72 hrs by methylene blue dye assay
Method in brief: (§1)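 Log-phase cells seeded at 5000 cells/mL/well in 24-well plates, exposed to a range of compound concentrations for 72 h. Growth read by methylene blue dye staining. IC50 (50% growth inhibition versus untreated control) read graphically; mean ± standard deviation of three independent replicates. IC50 above 10 µM taken as non-cytotoxic. Etoposide and cisplatin served as positive controls.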

[2] = tested on: HT-29; assay: Cytotoxicity against human HT-29 cells after 72 hrs by methylene blue dye assay; settings: HT-29, 72 h; method in brief: as §1
[3] = Cytotoxicity against human HONE1 cells after 72 hrs by methylene blue dye assay; settings: HONE1, 72 h; method in brief: as §1

| Structure (SMILES) | IC50 [1] [µM] | IC50 [2] [µM] | IC50 [3] [µM] |
| --- | --- | --- | --- |
| CC1=CCC[C@H]2[C@@]1(C)[C@@H](OC(=O)c1cccnc1)[C@H](OC(=O)c1ccccc1)[C@](C)(O)[C@]2(C)[C@H]1CC2=C(O1)C(=O)OC2 [SCUTEHENANINE D] | 2.8 | 6.4 | 4.1 |
| COc1cc([C@@H]2c3cc4c(cc3[C@@H](O[C@@H]3O[C@@H]5CO[C@@H](C)O[C@H]5[C@H](O)[C@H]3O)[C@H]3COC(=O)[C@H]23)OCO4)cc(OC)c1O [ETOPOSIDE] | 1.3 | 2.3 | 1.2 |
| CC(=O)O[C@H]1[C@H](OC(=O)c2cccnc2)[C@](C)(O)[C@](C)(/C=C/C2=CC(=O)OC2)[C@H]2CCC=C(C)[C@]12C [6-O-ACETYLSCUTEHENANINE A] | 3.2 | 5.2 | 3.7 |
| CC1=CCC[C@H]2[C@@]1(C)[C@@H](O)[C@H](OC(=O)c1cccnc1)[C@](C)(O)[C@]2(C)/C=C/C1=CC(=O)OC1 [SCUTEHENANINE A] | 4.5 | 5.8 | 3.1 |
| CC1=CCC[C@H]2[C@@]1(C)[C@@H](OC(=O)C(=O)C(C)C)[C@H](OC(=O)c1cccnc1)[C@](C)(O)[C@]2(C)/C=C/C1=CC(=O)OC1 | 4.2 | 5.5 | 4 |
| C=C1CCC[C@H]2[C@@]1(C)[C@@H](OC(=O)c1ccccc1)[C@H](O)[C@]1(C)O[C@@]3(COC(=O)C3)C[C@H](OC(=O)c3cccnc3)[C@]21C [SCUTEHENANINE C] | 2.9 | 5.3 | 3.4 |
| CC1=CCC[C@H]2[C@@]1(C)[C@@H](OC(=O)c1ccccc1)[C@H](O)[C@]1(C)O[C@@]3(COC(=O)C3)C[C@H](OC(=O)c3cccnc3)[C@]21C [SCUTEHENANINE B] | 4.7 | 5 | 3.5 |
